In ChEMBL document CHEMBL4808167, “Design, Synthesis, and Evaluation of Small Molecule Gαq/11 Protein Inhibitors for the Treatment of Uveal Melanoma” (J Med Chem, 2021):

Tests used:
[1] = molecular target: GNAQ/GNA11 (Homo sapiens) (UniProt P50148+P29992); test: Inhibition of Galphaq/11 (unknown origin) expressed in CHO cells coexpressing M1 receptor assessed as reduction in carbachol-induced IP1 accumulation at 10 uM preincubated for 1 hr followed by carbachol stimulation and measured after 1 hr by HTRF assay relative to control; format: cell-based; conditions: time 2.0 hrs
[2] = Antiproliferative activity against human 92.1 cells assessed as inhibition of cell growth after 72 hrs by CCK8 assay; format: functional, cell-based; conditions: Homo sapiens, 921, 72 h
Procedure, shortened: (§1)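 92.1 or MP41 cells in RPMI-1640 with 10% FBS were seeded at 3 × 10³ cells/well. Exposed to serial concentrations for 72 h at 37 °C, 5% CO₂. CCK-8 added for 1−4 h, absorbance read at 450 nm. IC₅₀ from concentration−response curve fit, mean ± SD.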

[3] = Antiproliferative activity against human MP41 cells assessed as inhibition of cell growth after 72 hrs by CCK8 assay; format: functional, cell-based; conditions: MP41, 72 h; procedure, shortened: as §1

SMILES	inhibition [1]	IC50 [2]	IC50 [3]
N[C@@H](CC(=O)O)C(=O)N1CCn2cc(-c3ccccc3)nc2[C@@H]1CC1CCCCC1	10.2%	> 100 µM	> 100 µM
CC(C)C(=O)N1CCn2cc(-c3ccccc3)nc2[C@H]1C(C)C	14.4%	> 100 µM	> 100 µM
C[C@H](O)C(=O)N1CCn2cc(-c3ccccc3)nc2[C@@H]1CC1CCCCC1	22.5%	> 100 µM	56.3 µM
CC(C)[C@H](N)C(=O)N1CCn2cc(-c3ccccc3)nc2[C@@H]1CC1CCCCC1	21.7%	40.3 µM	83 µM
C[C@@H]1c2nc(-c3ccccc3)cn2CCN1C(=O)[C@@H](N)CS	6%	> 100 µM	> 100 µM
NC(=O)CC[C@H](N)C(=O)N1CCn2cc(-c3ccccc3)nc2[C@@H]1CC1CCCCC1	18.5%	87.2 µM	> 100 µM
CN[C@@H](CS)C(=O)N1CCn2cc(-c3ccccc3)nc2[C@H]1C(C)C	30.5%	> 100 µM	> 100 µM
CC(C)[C@H]1c2nc(-c3ccccc3)cn2CCN1C(=O)[C@@H](N)CO	2.8%	> 100 µM	> 100 µM
CC[C@@H](C)[C@H](N)C(=O)N1CCn2cc(-c3ccccc3)nc2[C@H]1CC(C)C	6.5%	> 100 µM	> 100 µM
CC(C)[C@@H]1c2nc(-c3ccccc3)cn2CCN1C(=O)[C@@H](N)CO	9.5%	> 100 µM	> 100 µM
CC(C)C[C@@H]1c2nc(-c3ccccc3)cn2CCN1C(=O)[C@@H](N)CO	4%	> 100 µM	> 100 µM
O=C(CCS)N1CCn2cc(-c3ccccc3)nc2[C@@H]1CC1CCCCC1	19.8%	29.1 µM	> 100 µM
NCCCC[C@H](N)C(=O)N1CCn2cc(-c3ccccc3)nc2[C@@H]1CC1CCCCC1	36.8%	> 100 µM	> 100 µM
NCC(=O)N1CCn2cc(-c3ccccc3)nc2[C@@H]1CC1CCCCC1	21.9%	19.3 µM	> 100 µM
N[C@@H](CS)C(=O)N1CCn2cc(-c3ccccc3)nc2[C@@H]1Cc1ccccc1	22.9%	45.2 µM	19.8 µM
CC(C)C[C@@H]1c2nc(-c3ccccc3)cn2CCN1C(=O)[C@@H](N)CS	50.4%	64.1 µM	47.7 µM
N[C@@H](CO)C(=O)N1CCn2cc(-c3ccccc3)nc2[C@@H]1CC1CCCCC1	29.3%	78.4 µM	> 100 µM
N[C@@H](Cc1c[nH]cn1)C(=O)N1CCn2cc(-c3ccccc3)nc2[C@@H]1CC1CCCCC1	24.7%	91.9 µM	> 100 µM
CC(C)[C@H]1c2nc(-c3ccccc3)cn2CCN1C(=O)[C@@H](N)CS	33.9%	65.7 µM	> 100 µM
CC(C)C(=O)N1CCn2cc(-c3ccccc3)nc2[C@@H]1C(C)C	9.9%	> 100 µM	> 100 µM
CC(C)C[C@@H]1c2nc(-c3ccccc3)cn2CCN1C(=O)C(C)C	2.6%	> 100 µM	> 100 µM
CC(C)[C@H]1c2nc(-c3ccccc3)cn2CCN1C(=O)[C@@H](N)Cc1ccc(O)cc1	6.6%	> 100 µM	> 100 µM
CC[C@@H](C)[C@H](N)C(=O)N1CCn2cc(-c3ccccc3)nc2[C@H]1C(C)C	0.96%	> 100 µM	97.2 µM
CC[C@@H](C)[C@H](N)C(=O)N1CCn2cc(-c3ccccc3)nc2[C@@H]1C(C)C	1.8%	> 100 µM	> 100 µM
CC(C)C[C@@H]1c2nc(-c3ccccc3)cn2CCN1C(=O)[C@@H](N)CCCCN	1.3%	> 100 µM	> 100 µM
N=C(N)NCCC[C@H](N)C(=O)N1CCn2cc(-c3ccccc3)nc2[C@@H]1CC1CCCCC1	6.2%	> 100 µM	> 100 µM
CC(C)C[C@@H]1c2nc(-c3ccccc3)cn2CCN1C(=O)[C@@H](N)Cc1ccc(O)cc1	3.7%	> 100 µM	> 100 µM

SMILES	inhibition [1]	IC50 [2]	IC50 [3]
CN[C@@H](CS)C(=O)N1CCn2cc(-c3ccccc3)nc2[C@H]1CC(C)C	13.2%	> 100 µM	59.3 µM
O=C([C@@H]1CCCN1)N1CCn2cc(-c3ccccc3)nc2[C@@H]1CC1CCCCC1	14.2%	27.4 µM	63.4 µM
CC(C)C[C@H]1c2nc(-c3ccccc3)cn2CCN1C(=O)[C@@H](N)CS	25.3%	35.2 µM	91.9 µM
N[C@@H](CCC(=O)O)C(=O)N1CCn2cc(-c3ccccc3)nc2[C@@H]1CC1CCCCC1	16.2%	> 100 µM	> 100 µM
CC(C)[C@H]1c2nc(-c3ccccc3)cn2CCN1C(=O)[C@@H](N)CCCCN	5.3%	> 100 µM	> 100 µM
N[C@@H](Cc1ccccc1)C(=O)N1CCn2cc(-c3ccccc3)nc2[C@@H]1CC1CCCCC1	21.2%	30.1 µM	25.5 µM
CC(C)[C@@H]1c2nc(-c3ccccc3)cn2CCN1C(=O)[C@@H](N)CCCCN	11.7%	> 100 µM	> 100 µM
C[C@@H](O)[C@H](N)C(=O)N1CCn2cc(-c3ccccc3)nc2[C@@H]1CC1CCCCC1	10.7%	> 100 µM	> 100 µM
CC(C)[C@@H]1c2nc(-c3ccccc3)cn2CCN1C(=O)[C@@H](N)CS	48.4%	62.7 µM	> 100 µM
CN(C)[C@@H](CS)C(=O)N1CCn2cc(-c3ccccc3)nc2[C@@H]1CC1CCCCC1	11.9%	> 100 µM	> 100 µM
CN[C@@H](CS)C(=O)N1CCn2cc(-c3ccccc3)nc2[C@@H]1CC1CCCCC1	30%	24 µM	27.8 µM
C[C@H]1c2nc(-c3ccccc3)cn2CCN1C(=O)[C@@H](N)CS	24.4%	> 100 µM	> 100 µM
CCN(CC)[C@@H](CS)C(=O)N1CCn2cc(-c3ccccc3)nc2[C@@H]1CC1CCCCC1	24.2%	> 100 µM	> 100 µM
CC(C)C[C@H](N)C(=O)N1CCn2cc(-c3ccccc3)nc2[C@@H]1CC1CCCCC1	15.9%	55.4 µM	33.5 µM
C[C@@H](CS)C(=O)N1CCn2cc(-c3ccccc3)nc2[C@@H]1CC1CCCCC1	25.6%	33.1 µM	> 100 µM
CC[C@H](C)C(=O)N1CCn2cc(-c3ccccc3)nc2[C@@H]1CC1CCCCC1	47.1%	27.4 µM	79 µM
CC(C)C(=O)N1CCn2cc(-c3ccccc3)nc2[C@@H]1CC1CCCCC1	44.2%	42.3 µM	> 100 µM
N[C@@H](Cc1c[nH]c2ccccc12)C(=O)N1CCn2cc(-c3ccccc3)nc2[C@@H]1CC1CCCCC1	7.4%	20.6 µM	15.6 µM
CC[C@H](C)C(=O)N1CCn2cc(-c3ccccc3)nc2[C@@H]1C(C)C	12.9%	> 100 µM	> 100 µM
N[C@@H](CS)C(=O)N1CCn2cc(-c3ccccc3)nc2[C@H]1Cc1ccccc1	19.5%	25.8 µM	20 µM
C[C@H](N)C(=O)N1CCn2cc(-c3ccccc3)nc2[C@@H]1CC1CCCCC1	17.1%	35.5 µM	95.9 µM
CC[C@H](C)C(=O)N1CCn2cc(-c3ccccc3)nc2[C@H]1CC(C)C	1.1%	84.4 µM	85.8 µM
CSCC[C@H](N)C(=O)N1CCn2cc(-c3ccccc3)nc2[C@@H]1CC1CCCCC1	12.4%	42 µM	> 100 µM
NC(=O)C[C@H](N)C(=O)N1CCn2cc(-c3ccccc3)nc2[C@@H]1CC1CCCCC1	19.8%	> 100 µM	> 100 µM
CC(C)[C@@H]1c2nc(-c3ccccc3)cn2CCN1C(=O)[C@@H](N)Cc1ccc(O)cc1	18%	> 100 µM	97.6 µM
CC[C@H](C)C(=O)N1CCn2cc(-c3ccccc3)nc2[C@H]1C(C)C	11.8%	> 100 µM	> 100 µM
CN[C@@H](CS)C(=O)N1CCn2cc(-c3ccccc3)nc2[C@@H]1C(C)C	11.5%	45 µM	> 100 µM
